Compound activity deposited in PubChem by several laboratories.
Ec RNAP inh: inhibitors of Escherichia coli RNA polymerase; E. coli RNA polymerase, fluorescence transcription assay; P0A8V2; inhibition, %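 (tested at 10 µM)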; AID 559; actives 0.2% (n = 62,000); in the data active = inhibition above about 20%
SF1 activator: SF-1 (human) activation; Q13285; CHO-K1 Gal4-SF-1 LBD luciferase reporter; % increase over DMSO SF-1-specific signal; activation, % at 10 µM; actives 1.9% (n = 65,000);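 active = activation above the mean activation of all tested compounds plus 3 SD, cut at about 50% in these data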
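Material: Gal4–SF-1 LBD one-hybrid luciferase reporter in CHO-K1 cells | Amount: 4,000 cells per well | Compound dosing: 10 µM single point, 1% DMSO | Schedule: 20 h compound treatment, 37 °C | Measured by: SteadyLite luciferase luminescence | Evaluation: Percent activation versus DMSO | Control set: DMSO-treated SF-1-transfected cells as negative, DMSO-treated mock-transfected cells lacking SF-1 as background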
RORA act: activators of human nuclear receptor RORA. CHO-K1 Gal4-RORA LBD luciferase reporter, luminescence; percent increase over mock-subtracted basal signal. actives 1.5% (n = 65,000). P35398. activation, % at 10 µM;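 active = activation above the mean of all tested compounds plus 3 SD, cut at about 49% in these data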
Target sequence (P35398 whole entry, looked up, the tested form may be a part): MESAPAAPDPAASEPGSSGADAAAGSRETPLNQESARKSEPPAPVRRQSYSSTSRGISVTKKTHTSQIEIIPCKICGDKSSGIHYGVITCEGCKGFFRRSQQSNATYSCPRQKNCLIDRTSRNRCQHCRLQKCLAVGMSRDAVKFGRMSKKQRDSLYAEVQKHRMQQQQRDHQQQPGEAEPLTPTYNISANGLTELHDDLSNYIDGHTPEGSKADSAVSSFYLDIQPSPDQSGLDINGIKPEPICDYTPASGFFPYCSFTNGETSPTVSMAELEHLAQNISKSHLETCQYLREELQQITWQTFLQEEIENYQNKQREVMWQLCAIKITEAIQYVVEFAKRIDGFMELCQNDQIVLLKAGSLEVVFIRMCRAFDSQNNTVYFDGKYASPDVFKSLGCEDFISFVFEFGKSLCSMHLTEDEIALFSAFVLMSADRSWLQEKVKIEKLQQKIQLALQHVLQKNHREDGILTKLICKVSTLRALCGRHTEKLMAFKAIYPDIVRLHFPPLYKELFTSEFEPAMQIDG
HePTP inhibitor: human HePTP phosphatase inhibition. recombinant HePTP phosphatase activity, OD absorbance. inhibition, % at 20 µM. actives 0.64% (n = 110,000). AID 521; in the data active = inhibition above about 50%
MMP13 inh: MMP13 (human) collagenase inhibition; P45452; MMP-13 fTHP FRET cleavage, Mca fluorescence; inhibition, % at 4 µM; actives 0.07% (n = 65,000);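 active = inhibition above the mean of compound-free control plate wells plus 3 SD, cut at about 14% in these data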
AP ELISA ortho: alternative pathway complement inhibition, orthogonal assay; Human serum alternative complement pathway, LPS-coated ELISA, C3 deposition; tested in compound mixtures; inhibition, % at 5 µM; actives 0.08% (n = 62,000);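 active = inhibition above 30% in each of the two pooled mixtures holding the compound, so the lower value exceeds 30%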
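Assay system: Human serum alternative complement pathway, C3 deposition on LPS-coated wells | Incubation: 1 h serum-compound exposure at 37 °C | Doses: 5 µM per compound in ten-compound mixtures | Read-out: Percent inhibition | Technique: ELISA with HRP anti-human C3 antibody, TMB substrate, absorbance 450 nm | Replication: Two pool placements per compound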
A number is an active result; 0 = inactive; - = not tested or not shown. This is a sample that favours compounds with a hit; in the whole collection about 2.4% have one here.

SMILES	Ec RNAP inh	SF1 activator	RORA act	HePTP inhibitor	MMP13 inh	AP ELISA ortho
COC(=O)c1cc(-c2ccc(Br)cc2)on1	0	0	0	0	0	0
CCOC(=O)C1=C(O)/C(=C/c2ccc(C)cc2)SC1=Nc1ccc(C)cc1	-	-	-	54	-	-
CN1C(=O)/C(=C2/C=Cc3ccccc3N2CCCS(=O)(=O)O)SC1=S	0	0	0	0	18	0
CCCOC(=O)c1ccc(NC(=O)c2ccoc2C)cc1	0	63	0	0	0	0
CCOc1cc(-c2noc(-c3cccnc3)n2)ccc1OC	0	0	0	0	0	0
c1ccc2c(c1)CCN(c1nc3cc4c(cc3s1)OCO4)C2	0	0	0	0	0	0
CCOC(=O)c1sc(NC(=O)c2ccc3ncsc3c2)nc1C	0	76	0	0	0	0
Clc1ccc2nc(N3CCN(c4ccccc4)CC3)sc2c1	0	72	0	0	0	0
CN(C)/C=N/c1nc2ccc3c(c2s1)CCCC3	0	59	66	0	0	0
O=C(C(Sc1ccccc1)c1ccccc1)N1CCCC1 (configuration not stated)	-	-	-	102	-	-
Cc1c(C#N)c2nc3ccccc3n2c(=O)/c1=C/c1sc2ccccc2c1O	-	-	-	0	-	-
COc1ccccc1-c1nnc(NC(C)=O)s1	0	0	78	0	0	0
Cc1c(C(=O)NS(=O)(=O)c2ccccc2Cl)c(=O)n(-c2ccccc2)n1C	-	-	-	0	-	-
O=C(CN1C(=O)S/C(=C/c2ccccc2F)C1=O)Nc1ccccc1	-	-	-	0	-	-
O=C(Nc1nc2ccc(S(=O)(=O)N3CCCCC3)cc2s1)c1ccncc1	0	0	0	0	0	0
CC(=O)NC(=O)c1ccccc1OCC(=O)c1ccc(Br)cc1	-	-	-	55	-	-
COc1ccc(OCCNC(=O)c2ccc(I)cc2)cc1	-	-	-	0	-	-
O=C(NC1CCCC1)c1cc(-c2cccs2)on1	0	0	109	0	0	0
CCOC(=O)c1cc(CC)sc1NC(=O)c1cccc(OCC)c1	-	-	-	0	-	-
O=C(Nc1nccs1)c1ccc(NC(=O)c2ccco2)cc1	0	56	53	0	0	0
C=CCc1cccc2cc(C(=O)Nc3ccc(S(=O)(=O)Nc4nnc(CC)s4)cc3)c(=O)oc12	-	-	-	103	-	-
COC(=O)Cc1ccc(NC(=O)c2ccc(Br)o2)cc1	0	0	0	0	0	0
O=C(Nc1ccc2c(c1)OCO2)c1ccc(COc2ccc3c(c2)CCC3)o1	0	61	0	0	0	0
O=C1CC2c3ccccc3C1C1C(=O)N(c3ccccc3)C(=O)C21 (configuration not stated)	-	-	-	103	-	-
CCC(C(=O)Nc1ccc(OC)cc1OC)c1ccccc1 (configuration not stated)	-	-	-	104	-	-
SMILES	Ec RNAP inh	SF1 activator	RORA act	HePTP inhibitor	MMP13 inh	AP ELISA ortho
N=C1C(c2nc3ccccc3s2)=C(O)CN1CCCO	0	0	0	0	0	0
O=C1NC(=O)C(=Cc2ccccc2OS(=O)(=O)c2ccc([N+](=O)[O-])cc2)C(=O)N1	-	-	-	0	-	-
O=C1NC(=S)N(c2ccccc2F)C(=O)/C1=C/c1ccc(OCc2cccc(C(=O)O)c2)cc1	-	-	-	102	-	-
C=CCNC(=O)C(=O)N/N=C/c1cccc(OC)c1	-	-	-	0	-	-
O=C1NC(=S)N(c2ccccc2F)C(=O)/C1=C/c1ccc(I)o1	-	-	-	104	-	-
O=C(NCC1COc2ccccc2O1)c1ccccc1 (configuration not stated)	0	52	70	0	0	0
C/C(=N\OCC(=O)N=Nc1c(O)n(CN2CCN(C)CC2)c2ccccc12)c1cccs1	-	-	-	0	-	-
Cc1ccc(-n2nc3cc(C)c(NC(=O)Cc4ccccc4)cc3n2)cc1	-	-	-	63	-	-
O=C(Nc1ccc(N2CCN(C(=O)c3ccccc3)CC2)c(Cl)c1)c1ccc(Br)o1	0	0	0	0	0	-
CC(=O)Nc1ccc(-c2nc3ccc(-c4ccc5nc(-c6ccc(NC(C)=O)cc6)oc(=O)c5c4)cc3c(=O)o2)cc1	-	-	-	0	-	-
N#C/C(C(=O)N1CCCCC1)=C1\Nc2ccccc2S1	0	50	0	0	0	0
COc1cccc(NC(=O)c2ccc(CN3CCOCC3)cc2)c1	0	0	0	0	0	0
O=C(/C=C/c1ccc(F)cc1)Nc1ccc(F)cc1	-	-	-	0	-	-
O=C1NN(c2cccc(Cl)c2)C(=O)/C1=C\c1ccc(-c2cccc(C(=O)O)c2)o1	-	-	-	102	-	-
